Measurements: ChEMBL document CHEMBL5376013, “Design, synthesis and biological evaluation of novel morpholinopyrimidine-5-carbonitrile derivatives as dual PI3K/mTOR inhibitors” (RSC Med Chem, 2024)

Tests used:
Format in all cases: functional
Details in all cases: read-out: GI
[1] = system: HCT-116; test: Antitumor activity against human HCT-116 cells assessed as growth inhibition at 10 uM relative to control
Outline: (§1)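 After drug addition, plates were incubated 48 h at 37 °C under 5% CO2. Adherent cells were fixed with cold TCA (10% final, 60 min, 4 °C) and suspension cells with 16% final TCA. Staining used 0.4% SRB in 1% acetic acid, solubilized in 10 mM trizma, read at A515. Percent growth was calculated from time-zero, control and treated absorbances.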

[2] = system: DU-145; test: Antitumor activity against human DU-145 cells assessed as growth inhibition at 10 uM relative to control; outline: as §1
[3] = system: SF-268; test: Antitumor activity against human SF-268 cells assessed as growth inhibition at 10 uM relative to control; outline: as §1
[4] = system: LOX IMVI; test: Antitumor activity against human LOX IMVI cells assessed as growth inhibition at 10 uM relative to control; outline: as §1
[5] = system: SNB-75; test: Antitumor activity against human SNB-75 cells assessed as growth inhibition at 10 uM relative to control
Outline: (§2)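 Drug exposure 48 h at 37 °C, 5% CO2. Adherent cells fixed with cold TCA (10% final), suspension cells with TCA (16% final). Stained with 0.4% SRB in 1% acetic acid, dissolved in 10 mM Tris, A515. Growth relative to time-zero and untreated control.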

[6] = system: MDA-MB-435; test: Antitumor activity against human MDA-MB-435 cells assessed as growth inhibition at 10 uM relative to control; outline: as §1
[7] = system: SW-620; test: Antitumor activity against human SW-620 cells assessed as growth inhibition at 10 uM relative to control; outline: as §2
[8] = system: OVCAR-4; test: Antitumor activity against human OVCAR-4 cells assessed as growth inhibition at 10 uM relative to control; outline: as §1
[9] = system: M14; test: Antitumor activity against human M14 cells assessed as growth inhibition at 10 uM relative to control; outline: as §1
[10] = system: NCI-H460; test: Antitumor activity against human NCI-H460 cells assessed as growth inhibition at 10 uM relative to control; outline: as §1
[11] = system: SK-MEL-5; test: Antitumor activity against human SK-MEL-5 cells assessed as growth inhibition at 10 uM relative to control; outline: as §2
[12] = system: EKVX; test: Antitumor activity against human EKVX cells assessed as growth inhibition at 10 uM relative to control; outline: as §1
[13] = system: MDA-MB-231; test: Antitumor activity against human MDA-MB-231 cells assessed as growth inhibition at 10 uM relative to control; outline: as §1
[14] = system: HOP-92; test: Antitumor activity against human HOP-92 cells assessed as growth inhibition at 10 uM relative to control; outline: as §1
[15] = system: MOLT-4; test: Antitumor activity against human MOLT-4 cells assessed as growth inhibition at 10 uM relative to control; outline: as §1
[16] = system: NCI-H322M; test: Antitumor activity against human NCI-H322M cells assessed as growth inhibition at 10 uM relative to control; outline: as §1
[17] = system: ACHN; test: Antitumor activity against human ACHN cells assessed as growth inhibition at 10 uM relative to control; outline: as §1
[18] = system: PC-3; test: Antitumor activity against human PC-3 cells assessed as growth inhibition at 10 uM relative to control; outline: as §1
[19] = system: IGROV-1; test: Antitumor activity against human IGROV-1 cells assessed as growth inhibition at 10 uM relative to control; outline: as §1
[20] = system: SN12C; test: Antitumor activity against human SN12C cells assessed as growth inhibition at 10 uM relative to control; outline: as §2
[21] = system: SF-295; test: Antitumor activity against human SF-295 cells assessed as growth inhibition at 10 uM relative to control; outline: as §1
[22] = system: UACC-257; test: Antitumor activity against human UACC-257 cells assessed as growth inhibition at 10 uM relative to control; outline: as §2
[23] = system: BT-549; test: Antitumor activity against human BT-549 cells assessed as growth inhibition at 10 uM relative to control; outline: as §1
[24] = system: HL-60; test: Antitumor activity against human HL-60 cells assessed as growth inhibition at 10 uM relative to control; outline: as §1
[25] = system: CAKI-1; test: Antitumor activity against human CAKI-1 cells assessed as growth inhibition at 10 uM relative to control; outline: as §1
[26] = system: OVCAR-3; test: Antitumor activity against human OVCAR-3 cells assessed as growth inhibition at 10 uM relative to control; outline: as §1
[27] = system: UACC-62; test: Antitumor activity against human UACC-62 cells assessed as growth inhibition at 10 uM relative to control; outline: as §2
[28] = system: 786-0; test: Antitumor activity against human 786-0 cells assessed as growth inhibition at 10 uM relative to control; outline: as §1
[29] = system: OVCAR-8; test: Antitumor activity against human OVCAR-8 cells assessed as growth inhibition at 10 uM relative to control; outline: as §1
[30] = system: RXF 393; test: Antitumor activity against human RXF 393 cells assessed as growth inhibition at 10 uM relative to control; outline: as §1
[31] = system: A498; test: Antitumor activity against human A498 cells assessed as growth inhibition at 10 uM relative to control; outline: as §1
[32] = system: HCT-15; test: Antitumor activity against human HCT-15 cells assessed as growth inhibition at 10 uM relative to control; outline: as §1
[33] = system: COLO 205; test: Antitumor activity against human COLO 205 cells assessed as growth inhibition at 10 uM relative to control; outline: as §1
[34] = system: MDA-MB-468; test: Antitumor activity against human MDA-MB-468 cells assessed as growth inhibition at 10 uM relative to control; outline: as §1
[35] = system: SK-MEL-2; test: Antitumor activity against human SK-MEL-2 cells assessed as growth inhibition at 10 uM relative to control; outline: as §1
[36] = system: NCI-H226; test: Antitumor activity against human NCI-H226 cells assessed as growth inhibition at 10 uM relative to control; outline: as §1
[37] = system: HT-29; test: Antitumor activity against human HT-29 cells assessed as growth inhibition at 10 uM relative to control; outline: as §1
[38] = system: NCI-H522; test: Antitumor activity against human NCI-H522 cells assessed as growth inhibition at 10 uM relative to control; outline: as §1
[39] = system: SF-539; test: Antitumor activity against human SF-539 cells assessed as growth inhibition at 10 uM relative to control; outline: as §1
[40] = system: KM12; test: Antitumor activity against human KM12 cells assessed as growth inhibition at 10 uM relative to control; outline: as §1
[41] = system: HOP-62; test: Antitumor activity against human HOP-62 cells assessed as growth inhibition at 10 uM relative to control; outline: as §1
[42] = system: SK-MEL-28; test: Antitumor activity against human SK-MEL-28 cells assessed as growth inhibition at 10 uM relative to control; outline: as §2
[43] = system: T47D; test: Antitumor activity against human T47D cells assessed as growth inhibition at 10 uM relative to control; outline: as §2
[44] = system: SK-OV-3; test: Antitumor activity against human SK-OV-3 cells assessed as growth inhibition at 10 uM relative to control; outline: as §2
[45] = system: U-251; test: Antitumor activity against human U-251 cells assessed as growth inhibition at 10 uM relative to control; outline: as §2
[46] = system: UO-31; test: Antitumor activity against human UO-31 cells assessed as growth inhibition at 10 uM relative to control; outline: as §2

## N#Cc1c(-c2ccc(Cl)cc2)nc(N/N=C/c2cccc(F)c2)nc1N1CCOCC1
[1]
  inhibition of growth at 10 µM: < 1%
[2]
  inhibition of growth at 10 µM: < 1%
[3]
  inhibition of growth at 10 µM: < 1%
[4]
  inhibition of growth at 10 µM: 11.8%
[5]
  inhibition of growth at 10 µM: 35.8%
[6]
  inhibition of growth at 10 µM: < 1%
[7]
  inhibition of growth at 10 µM: < 1%
[8]
  inhibition of growth at 10 µM: < 1%
[9]
  inhibition of growth at 10 µM: < 1%
[10]
  inhibition of growth at 10 µM: < 1%
[11]
  inhibition of growth at 10 µM: < 1%
[12]
  inhibition of growth at 10 µM: 26.2%
[13]
  inhibition of growth at 10 µM: < 1%
[14]
  inhibition of growth at 10 µM: < 1%
[15]
  inhibition of growth at 10 µM: 25.9%
[16]
  inhibition of growth at 10 µM: < 1%
[17]
  inhibition of growth at 10 µM: 10.2%
[18]
  inhibition of growth at 10 µM: 14.9%
[19]
  inhibition of growth at 10 µM: 17.4%
[20]
  inhibition of growth at 10 µM: < 1%
[21]
  inhibition of growth at 10 µM: < 1%
[22]
  inhibition of growth at 10 µM: < 1%
[23]
  inhibition of growth at 10 µM: < 1%
[24]
  inhibition of growth at 10 µM: < 1%
[25]
  inhibition of growth at 10 µM: 13.7%
[26]
  inhibition of growth at 10 µM: < 1%
[27]
  inhibition of growth at 10 µM: < 1%
[28]
  inhibition of growth at 10 µM: < 1%
[29]
  inhibition of growth at 10 µM: < 1%
[30]
  inhibition of growth at 10 µM: < 1%
[31]
  inhibition of growth at 10 µM: 17%
[32]
  inhibition of growth at 10 µM: 21.3%
[33]
  inhibition of growth at 10 µM: 27.2%
[34]
  inhibition of growth at 10 µM: < 1%
[35]
  inhibition of growth at 10 µM: < 1%
[36]
  inhibition of growth at 10 µM: < 1%
[37]
  inhibition of growth at 10 µM: 30%
[38]
  inhibition of growth at 10 µM: 11.6%
[39]
  inhibition of growth at 10 µM: < 1%
[40]
  inhibition of growth at 10 µM: 16%
[41]
  inhibition of growth at 10 µM: 10.3%
[42]
  inhibition of growth at 10 µM: < 1%
[43]
  inhibition of growth at 10 µM: 11.2%
[44]
  inhibition of growth at 10 µM: < 1%
[45]
  inhibition of growth at 10 µM: 21.1%
[46]
  inhibition of growth at 10 µM: 37.5%

## N#Cc1c(-c2ccc(Cl)cc2)nc(NN2C(=O)c3ccccc3C2=O)nc1N1CCOCC1
[1]
  inhibition of growth at 10 µM: < 1%
[2]
  inhibition of growth at 10 µM: < 1%
[3]
  inhibition of growth at 10 µM: < 1%
[4]
  inhibition of growth at 10 µM: < 1%
[5]
  inhibition of growth at 10 µM: 15.4%
[6]
  inhibition of growth at 10 µM: < 1%
[7]
  inhibition of growth at 10 µM: < 1%
[8]
  inhibition of growth at 10 µM: < 1%
[9]
  inhibition of growth at 10 µM: < 1%
[10]
  inhibition of growth at 10 µM: < 1%
[11]
  inhibition of growth at 10 µM: < 1%
[12]
  inhibition of growth at 10 µM: < 1%
[13]
  inhibition of growth at 10 µM: < 1%
[14]
  inhibition of growth at 10 µM: < 1%
[15]
  inhibition of growth at 10 µM: < 1%
[16]
  inhibition of growth at 10 µM: < 1%
[17]
  inhibition of growth at 10 µM: < 1%
[18]
  inhibition of growth at 10 µM: < 1%
[19]
  inhibition of growth at 10 µM: < 1%
[20]
  inhibition of growth at 10 µM: < 1%
[21]
  inhibition of growth at 10 µM: < 1%
[22]
  inhibition of growth at 10 µM: < 1%
[23]
  inhibition of growth at 10 µM: < 1%
[24]
  inhibition of growth at 10 µM: < 1%
[25]
  inhibition of growth at 10 µM: < 1%
[26]
  inhibition of growth at 10 µM: < 1%
[27]
  inhibition of growth at 10 µM: < 1%
[28]
  inhibition of growth at 10 µM: < 1%
[29]
  inhibition of growth at 10 µM: < 1%
[30]
  inhibition of growth at 10 µM: < 1%
[31]
  inhibition of growth at 10 µM: < 1%
[32]
  inhibition of growth at 10 µM: < 1%
[33]
  inhibition of growth at 10 µM: < 1%
[34]
  inhibition of growth at 10 µM: < 1%
[35]
  inhibition of growth at 10 µM: < 1%
[36]
  inhibition of growth at 10 µM: < 1%
[37]
  inhibition of growth at 10 µM: < 1%
[38]
  inhibition of growth at 10 µM: < 1%
[39]
  inhibition of growth at 10 µM: < 1%
[40]
  inhibition of growth at 10 µM: < 1%
[41]
  inhibition of growth at 10 µM: < 1%
[42]
  inhibition of growth at 10 µM: < 1%
[43]
  inhibition of growth at 10 µM: < 1%
[44]
  inhibition of growth at 10 µM: < 1%
[45]
  inhibition of growth at 10 µM: < 1%
[46]
  inhibition of growth at 10 µM: 15.6%
